Measured values of several laboratories.
Protocols differ between the studies behind these lines.
DHFR: Dihydrofolate reductase (DHFR, Homo sapiens, UniProt P00374)
Tmem97: Sigma intracellular receptor 2 (Tmem97, Rattus norvegicus, UniProt Q5U3Y7)

| SMILES | target | assay | setting | endpoint | value |
| --- | --- | --- | --- | --- | --- |
| COc1cccc(NC(=S)NN=Cc2ccc(N3CCCCC3)cc2)c1 | DHFR | enzyme activity, inhibitor | 500 µM | inhibition | 84.9% |
| CNc1ncc2c(/C=C/C(=O)N3CCC(OC)CC3)nn(Cc3cccc(C(F)(F)F)c3)c2n1 | Mitogen-activated protein kinase kinase kinase 8 (MAP3K8, Homo sapiens, UniProt P41279) | enzyme activity, inhibitor, radiometric | 1 µM | remaining activity | 112% |
| CC(C)OC(=O)CNc1cccc(CN(Cc2ccc(-n3cccn3)cc2)S(=O)(=O)c2cccnc2)n1 | Rho-associated protein kinase 2 (ROCK2, Homo sapiens, UniProt O75116) | enzyme activity, inhibitor | 10 µM | inhibition | ≥ 50% |
| C=CC(=O)N1CCC(COCC(=O)N2CCN(c3nc(-c4cnc(N)nc4C(F)F)nc(N4CCOC[C@@H]4C)n3)CC2)CC1 | Calcium/calmodulin-dependent protein kinase type II subunit alpha (CAMK2A, Homo sapiens, UniProt Q9UQM7) | binding, competition with immobilised ligand | 1 µM | remaining binding | 100% |
| C[C@H]1C(=O)/C(=C/c2ccccc2)[C@H]2C[C@@H]1N(Cc1ccccc1)C[C@@]2(C)O | Tmem97 | ligand displacement, radioligand | 1 µM | inhibition | 0% |
| Cc1cc([C@@H](C)Nc2ccccc2C(=O)O)c2nc(N3CCC(F)(F)CC3)c(C#N)c(=O)n2c1 | Serine/threonine-protein kinase PLK1 (PLK1, Homo sapiens, UniProt P53350) | binding, competition with immobilised ligand | 1 µM | remaining binding | 100% |
| S=C(NCc1ccccc1)NN=Cc1ccc(N2CCCCC2)cc1 | DHFR | enzyme activity, inhibitor | 500 µM | inhibition | 82.8% |
| COc1ccc2[nH]c3c(c2c1)[C@H]1C[C@@H]([C@H]3C)N(Cc2ccccc2)C[C@]1(C)O | Tmem97 | ligand displacement, radioligand | 1 µM | inhibition | 0% |
| S=C(NN=Cc1ccc(N2CCCCC2)cc1)Nc1ccccc1 | DHFR | enzyme activity, inhibitor | 500 µM | inhibition | 90.1% |
| COc1cc([C@@H]2c3cc4c(cc3[C@@H](O[C@@H]3O[C@@H]5CO[C@@H](C)O[C@H]5[C@H](O)[C@H]3O)[C@H]3COC(=O)[C@H]23)OCO4)cc(OC)c1O | DNA topoisomerase 2-alpha (TOP2A, Homo sapiens, UniProt P11388) | enzyme activity, inhibitor | 7.8 µM | inhibition | 89.5% |
| COc1cc(-c2cncc3c2CN(C)Cc2cc(N4CCNCC4)ccc2-3)cc(OC)c1OC | MAPK/MAK/MRK overlapping kinase (MOK, Homo sapiens, UniProt Q9UQ07) | enzyme activity, inhibitor | 1 µM | remaining activity | 103% |
| S=C(NN=Cc1ccc(N2CCCCC2)cc1)Nc1c(Cl)cccc1Cl | DHFR | enzyme activity, inhibitor | 500 µM | inhibition | 83.2% |
